Measured values reported in ChEMBL document CHEMBL3779892, “Increasing the binding affinity of VEGFR-2 inhibitors by extending their hydrophobic interaction with the active site: Design, synthesis and biological evaluation of 1-substituted-4-(4-methoxybenzyl)phthalazine derivatives” (Eur J Med Chem, 2016).

Assays:
Format in all cases: functional
[1] = Growth inhibition of human HOP92 cells at 10 uM after 48 hrs by sulforhodamine B assay; settings: HOP-92, 48 h, read-out: GI
How it was run: (§1)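 Run at NCI on the 60-line panel. Cells grown in RPMI 1640 with 5% FBS and 2 mM L-glutamine, plated at 5000–40,000 cells/well by doubling time, and held 24 h at 37 °C before dosing. Drug (DMSO stock) given at a single final 10 µM in triplicate wells for 48 h. Adherent cells fixed with cold TCA (10% final), suspension cells with 16% TCA. SRB stain read at 515 nm. Percent growth from Tz, C and Ti.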

[2] = Growth inhibition of human OVCAR8 cells at 10 uM after 48 hrs by sulforhodamine B assay; settings: OVCAR-8, 48 h, read-out: GI; how it was run: as §1
[3] = Growth inhibition of human NCI-ADR-RES cells at 10 uM after 48 hrs by sulforhodamine B assay; settings: read-out: GI; how it was run: as §1
U-251 = experiment: Growth inhibition of human U251 cells at 10 uM after 48 hrs by sulforhodamine B assay; settings: U-251, 48 h, read-out: GI
How it was run: (§2)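 NCI-60 panel, adherent cells grown in RPMI 1640 with 5% FBS and 2 mM L-glutamine, plated at 5000–40,000 cells/well and preincubated 24 h at 37 °C, 5% CO2. 10 µM final compound from DMSO stock, triplicate wells, 48 h. Fixed with cold TCA (10% final, 60 min, 4 °C) and stained with 0.4% SRB. Absorbance read at 515 nm; growth calculated against time-zero and control wells.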

[4] = Growth inhibition of human LOXIMVI cells at 10 uM after 48 hrs by sulforhodamine B assay; settings: LOX IMVI, read-out: GI; how it was run: as §1
SK-MEL-5 = experiment: Growth inhibition of human SK-MEL-5 cells at 10 uM after 48 hrs by sulforhodamine B assay; settings: SK-MEL-5, 48 h, read-out: GI; how it was run: as §1
T47D = experiment: Growth inhibition of human T47D cells at 10 uM after 48 hrs by sulforhodamine B assay; settings: read-out: GI; how it was run: as §2
[5] = Growth inhibition of human UO31 cells at 10 uM after 48 hrs by sulforhodamine B assay; settings: UO-31, 48 h, read-out: GI; how it was run: as §2
[6] = Growth inhibition of human SW620 cells at 10 uM after 48 hrs by sulforhodamine B assay; settings: SW-620, 48 h, read-out: GI; how it was run: as §2
HT-29 = experiment: Growth inhibition of human HT-29 cells at 10 uM after 48 hrs by sulforhodamine B assay; settings: HT-29, 48 h, read-out: GI; how it was run: as §1
[7] = Growth inhibition of human SNB75 cells at 10 uM after 48 hrs by sulforhodamine B assay; settings: SNB-75, 48 h, read-out: GI; how it was run: as §1
[8] = Growth inhibition of human MOLT4 cells at 10 uM after 48 hrs by sulforhodamine B assay; settings: MOLT-4, 48 h, read-out: GI; how it was run: as §1
[9] = Growth inhibition of human TK10 cells at 10 uM after 48 hrs by sulforhodamine B assay; settings: TK-10, 48 h, read-out: GI; how it was run: as §2
[10] = Growth inhibition of human HCC2998 cells at 10 uM after 48 hrs by sulforhodamine B assay; settings: HCC 2998, 48 h, read-out: GI; how it was run: as §1
[11] = Growth inhibition of human HOP62 cells at 10 uM after 48 hrs by sulforhodamine B assay; settings: HOP-62, 48 h, read-out: GI; how it was run: as §1
[12] = Growth inhibition of human COLO205 cells at 10 uM after 48 hrs by sulforhodamine B assay; settings: COLO 205, 48 h, read-out: GI; how it was run: as §1
MCF7 = experiment: Growth inhibition of human MCF7 cells at 10 uM after 48 hrs by sulforhodamine B assay; settings: MCF7, 48 h, read-out: GI; how it was run: as §1
ACHN = experiment: Growth inhibition of human ACHN cells at 10 uM after 48 hrs by sulforhodamine B assay; settings: read-out: GI; how it was run: as §1
SK-MEL-28 = experiment: Growth inhibition of human SK-MEL-28 cells at 10 uM after 48 hrs by sulforhodamine B assay; settings: SK-MEL-28, 48 h, read-out: GI; how it was run: as §1
M14 = experiment: Growth inhibition of human M14 cells at 10 uM after 48 hrs by sulforhodamine B assay; settings: M14, 48 h, read-out: GI; how it was run: as §1
SN12C = experiment: Growth inhibition of human SN12C cells at 10 uM after 48 hrs by sulforhodamine B assay; settings: read-out: GI; how it was run: as §1
[13] = Growth inhibition of human SNB19 cells at 10 uM after 48 hrs by sulforhodamine B assay; settings: SNB-19, 48 h, read-out: GI; how it was run: as §1
MDA-MB-468 = experiment: Growth inhibition of human MDA-MB-468 cells at 10 uM after 48 hrs by sulforhodamine B assay; settings: MDA-MB-468, 48 h, read-out: GI; how it was run: as §1
SR = experiment: Growth inhibition of human SR cells at 10 uM after 48 hrs by sulforhodamine B assay; settings: read-out: GI
How it was run: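 NCI-60 screen. Cells were grown in RPMI 1640 with 5% FBS and 2 mM L-glutamine, plated at 5000–40,000 cells/well and held 24 h at 37 °C, 5% CO2. Single 10 µM final dose from DMSO stock, triplicate wells, 48 h. Settled cells were fixed with 80% TCA (16% final) and stained with 0.4% SRB. Dye was solubilized in 10 mM Tris and read at 515 nm. Growth was calculated against time-zero and untreated wells.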

NCI-H322M = experiment: Growth inhibition of human NCI-H322M cells at 10 uM after 48 hrs by sulforhodamine B assay; settings: read-out: GI; how it was run: as §1
[14] = Growth inhibition of human OVCAR3 cells at 10 uM after 48 hrs by sulforhodamine B assay; settings: OVCAR-3, 48 h, read-out: GI; how it was run: as §1
MDA-MB-435 = experiment: Growth inhibition of human MDA-MB-435 cells at 10 uM after 48 hrs by sulforhodamine B assay; settings: MDA-MB-435, 48 h, read-out: GI; how it was run: as §1
A549 = experiment: Growth inhibition of human A549 cells at 10 uM after 48 hrs by sulforhodamine B assay; settings: A549, 48 h, read-out: GI; how it was run: as §1
[15] = Growth inhibition of human UACC62 cells at 10 uM after 48 hrs by sulforhodamine B assay; settings: UACC-62, 48 h, read-out: GI; how it was run: as §2
[16] = Growth inhibition of human DU145 cells at 10 uM after 48 hrs by sulforhodamine B assay; settings: DU-145, 48 h, read-out: GI; how it was run: as §1
[17] = Growth inhibition of human SF539 cells at 10 uM after 48 hrs by sulforhodamine B assay; settings: SF-539, 48 h, read-out: GI; how it was run: as §1
[18] = Growth inhibition of human UACC257 cells at 10 uM after 48 hrs by sulforhodamine B assay; settings: UACC-257, 48 h, read-out: GI; how it was run: as §2
K562 = experiment: Growth inhibition of human K562 cells at 10 uM after 48 hrs by sulforhodamine B assay; settings: K562, 48 h, read-out: GI; how it was run: as §1
[19] = Growth inhibition of human SF295 cells at 10 uM after 48 hrs by sulforhodamine B assay; settings: SF-295, 48 h, read-out: GI; how it was run: as §1

SMILES	inhibition of growth at 10 µM [1]	inhibition of growth at 10 µM [2]	inhibition of growth at 10 µM [3]	inhibition of growth at 10 µM (U-251)	inhibition of growth at 10 µM [4]	inhibition of growth at 10 µM (SK-MEL-5)	inhibition of growth at 10 µM (T47D)	inhibition of growth at 10 µM [5]	inhibition of growth at 10 µM [6]	inhibition of growth at 10 µM (HT-29)	inhibition of growth at 10 µM [7]	inhibition of growth at 10 µM [8]	inhibition of growth at 10 µM [9]	inhibition of growth at 10 µM [10]	inhibition of growth at 10 µM [11]	inhibition of growth at 10 µM [12]	inhibition of growth at 10 µM (MCF7)	inhibition of growth at 10 µM (ACHN)	inhibition of growth at 10 µM (SK-MEL-28)	inhibition of growth at 10 µM (M14)	other results
COc1ccc(Cc2nnc(Nc3ccc(OC)cc3)c3ccccc23)cc1	55%	< 30%	< 30%	< 30%	< 30%	< 30%	46%	43%	< 30%	< 30%	< 30%	31%	< 30%	< 30%	< 30%	< 30%	38%	< 30%	< 30%	< 30%	inhibition of growth at 10 µM (SN12C): 34%; inhibition of growth at 10 µM [13]: < 30%; inhibition of growth at 10 µM (MDA-MB-468): < 30%; inhibition of growth at 10 µM (SR): 34%; inhibition of growth at 10 µM (NCI-H322M): < 30%; inhibition of growth at 10 µM [14]: < 30%; inhibition of growth at 10 µM (MDA-MB-435): < 30%; inhibition of growth at 10 µM (A549): < 30%; inhibition of growth at 10 µM [15]: 34%; inhibition of growth at 10 µM [16]: < 30%; inhibition of growth at 10 µM [17]: < 30%; inhibition of growth at 10 µM [18]: < 30%; inhibition of growth at 10 µM (K562): < 30%; inhibition of growth at 10 µM [19]: 30%
COc1ccc(Cc2nnc(Nc3ccc(Cl)cc3)c3ccccc23)cc1	76%	35%	48%	38%	58%	35%	44%	68%	< 30%	50%	< 30%	48%	52%	< 30%	40%	< 30%	36%	47%	< 30%	47%	inhibition of growth at 10 µM (SN12C): 50%; inhibition of growth at 10 µM [13]: 38%; inhibition of growth at 10 µM (MDA-MB-468): 42%; inhibition of growth at 10 µM (SR): 54%; inhibition of growth at 10 µM (NCI-H322M): 45%; inhibition of growth at 10 µM [14]: 40%; inhibition of growth at 10 µM (MDA-MB-435): 30%; inhibition of growth at 10 µM (A549): 40%; inhibition of growth at 10 µM [15]: 60%; inhibition of growth at 10 µM [16]: 42%; inhibition of growth at 10 µM [17]: 46%; inhibition of growth at 10 µM [18]: < 30%; inhibition of growth at 10 µM (K562): 48%; inhibition of growth at 10 µM [19]: 50%
COc1ccc(Cc2nnc(Nc3cccc(Cl)c3)c3ccccc23)cc1	63%	< 30%	32%	34%	< 30%	< 30%	41%	61%	< 30%	31%	32%	37%	< 30%	< 30%	< 30%	< 30%	< 30%	31%	< 30%	< 30%	inhibition of growth at 10 µM (SN12C): 34%; inhibition of growth at 10 µM [13]: 37%; inhibition of growth at 10 µM (MDA-MB-468): 30%; inhibition of growth at 10 µM (SR): 43%; inhibition of growth at 10 µM (NCI-H322M): < 30%; inhibition of growth at 10 µM [14]: 34%; inhibition of growth at 10 µM (MDA-MB-435): < 30%; inhibition of growth at 10 µM (A549): 45%; inhibition of growth at 10 µM [15]: 39%; inhibition of growth at 10 µM [16]: < 30%; inhibition of growth at 10 µM [17]: 35%; inhibition of growth at 10 µM [18]: < 30%; inhibition of growth at 10 µM (K562): 45%; inhibition of growth at 10 µM [19]: 33%
